# Screening data as filed in PubChem.
# ABHD5-PLIN5 inh: inhibitors of human ABHD5-perilipin-5 interaction. Split G. princeps luciferase complementation, luminescence, 4 h. AID 602281. 360,000 tested, 0.78% active. inhibition, % at 4 µM;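 active means inhibition above the mean inhibition across every tested compound plus 3 SD, cut at about 22% in these data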;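 further: 0% = DMSO only wells and the 100% control is not disclosed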
# Granule exo inh: lytic granule exocytosis inhibition. TALL-104 LAMP-1 surface exposure, flow cytometry; cells stimulated with thapsigargin and PMA. 360,000 tested, 0.66% active. inhibition, % at 10 µM. AID 651702;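 active means inhibition above about 55%, limit read from the data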
# PfG6PD inh: PfG6PD (Plasmodium falciparum) enzyme inhibition; PfGluPho enzyme, NADPH resazurin-diaphorase fluorescence; inhibition, % at 20 µM; 350,000 tested, 0.78% active; AID 504690;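 active means inhibition reaching at least a set limit at 20 µM in the primary screen, cut at about 59% in these data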;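 further: 0% = DMSO wells with substrate and 100% = DMSO wells lacking glucose-6-phosphate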
# HKDC1 inh: inhibitors of human hexokinase HKDC1 | recombinant HKDC1, G6PDH/diaphorase resazurin coupled fluorescence | inhibition, % at 20 µM | 340,000 tested, 0.16% active;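 active means inhibition above about 35% when tested at 20 µM, limit read from the data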;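 further: plate controls were DMSO wells with enzyme for no effect and DMSO wells lacking enzyme for full effect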
#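 System: Recombinant HKDC1 hexokinase | Amount: HKDC1 at 5 µg/mL | Reagent: Glucose with 1 mM ATP | Doses: Single 20 µM dose | Incubation: Reaction time 90 min, room temperature, protected from light | Signal: Coupled resazurin fluorescence, excitation 525 nm, emission 613 nm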
# PfGluPho conf: PfG6PD inhibition, single-dose confirmed; shares compounds with PfG6PD inh; recombinant PfGluPho, NADPH-diaphorase-resazurin fluorescence; inhibition, % at 20 µM; 2,400 tested, 34% active; AID 504753;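 active means inhibition of at least 50% at 20 µM in any single replicate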;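 further: 0% = DMSO with substrate and 100% = DMSO lacking glucose-6-phosphate substrate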
# Diaphorase 10uM: diaphorase inhibition or oxidation at 10 uM NADPH; inhibition, % at 20 µM; shares compounds with PfG6PD inh; 820 tested, 39% active; AID 504862; diaphorase-coupled resazurin reduction, fluorescence, NADPH 10 uM;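 active means average inhibition reaching 50% or more with the compound at 20 µM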;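 further: resorufin red fluorescence formed as diaphorase reduces resazurin using NADPH; 0% = DMSO with enzyme and 100% = DMSO without enzyme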
# Diaphorase 30uM: counter-screen for P. falciparum G6PD inhibitors: diaphorase inhibitors, oxidizers | shares compounds with PfG6PD inh | AID 504863 | 820 tested, 29% active | Diaphorase/resazurin coupled assay, resorufin fluorescence, 30 uM NADPH | inhibition, % at 20 µM;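 active means inhibition averaging 50% or more, tested at 20 µM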;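 further: 0% = DMSO with enzyme and 100% = DMSO wells lacking diaphorase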
# * hit, by the source's call; · = not tested or not shown. In the library only some 2.2% were active in any assay of this set; here they are far more common.
SMILES,ABHD5-PLIN5 inh,Granule exo inh,PfG6PD inh,HKDC1 inh,PfGluPho conf,others
c1ccc(C[C@H]2CNCCN2CC2(c3ccccc3)CC2)cc1,5,-6,-9,2,·,
CCCCC(=O)N/N=C/c1ccc(Sc2cccc3cccnc23)o1,-8,1,68*,-1,29,
O=C(/C=C/c1ccco1)c1ccccc1O,8,0,20,-7,·,
CCOC(=O)/C(C#N)=C\c1cc(C)n(-c2ccccc2)c1C,-6,21,-5,0,·,
CCOc1ccccc1N1CCN(Cc2cccc(OC)c2O)CC1,10,-1,-2,14,·,
CCn1c(=N)n(CC(O)c2ccco2)c2ccccc21 (configuration not stated),4,0,1,4,·,
O=C(CSc1nnc2c(n1)[nH]c1ccccc12)Nc1cccc(S(=O)(=O)N2CCOCC2)c1,3,-6,62*,8,16,
CC(=NNC(=S)N1CCN(c2ccccn2)CC1)c1ccccn1,-8,1,84*,-21,30,
Cc1ccc(CS(=O)(=O)CC(C)(O)c2ccccc2)cc1 (configuration not stated),6,-8,15,-4,·,
O=C(Nc1ccc([N+](=O)[O-])cc1Cl)c1cc(Cl)ccc1O,1,37,94*,5,51*,Diaphorase 10uM=41;Diaphorase 30uM=31
O=C1/C(=C/c2cccc([N+](=O)[O-])c2)CSc2ccc(Cl)cc21,-3,25,-1,-3,·,
CCSc1nnc(NC(=O)c2ccc(Br)s2)s1,-2,5,102*,-2,64*,Diaphorase 10uM=70*;Diaphorase 30uM=61*
Oc1c(Cl)cc(Cl)cc1/C=C/c1ccc2cccc(O)c2n1,-2,1,81*,-8,16,
COC(=O)c1cc(N/C(N)=N/c2nc(C)cc(C)n2)cc(C(=O)OC)c1,-7,1,-1,·,·,
O=C(/C=C/c1ccco1)Nc1scc(-c2ccccc2)c1C(=O)O,10,1,75*,5,22,
COc1ccc([N+](=O)[O-])cc1N(CC(=O)Nc1ccccc1C(=O)NC(C)C)S(C)(=O)=O,0,-2,-13,-10,·,
Nc1nonc1-n1nnc(C(=O)N/N=C/c2cccc(F)c2)c1-c1ccccc1,-2,0,85*,3,44,
CC(C)COC(=O)N1CCCCC1c1cc(C(=O)NCc2cccnc2)no1 (configuration not stated),4,-10,·,·,·,
O=S(=O)(Nc1c(O)ccc2ccccc12)c1ccc(F)cc1,-5,9,76*,29,40,
O=C(Nc1ccc(N2CCOCC2)c(Cl)c1)c1ccc(F)cc1,3,0,94*,-5,27,
COc1cc2[nH]c(Cl)c([N+](=O)[O-])c2cc1OC,1,-2,104*,11,21,
COc1ccc(-c2cn3cc(C)ccc3n2)cc1OC,-2,-3,61*,-1,43,
Oc1ccc(N2CCN(C(c3cccs3)c3nnnn3CCc3ccccc3)CC2)cc1 (configuration not stated),4,1,66*,5,8,
O=C1Cc2ccccc2C(=O)N1Nc1ccccc1,-10,6,-3,-1,·,
Cc1nn(-c2ccccc2)c(Cl)c1/C=N/Nc1nc2ccccc2n1C,4,90*,102*,-8,47*,Diaphorase 10uM=37;Diaphorase 30uM=38
SMILES,ABHD5-PLIN5 inh,Granule exo inh,PfG6PD inh,HKDC1 inh,PfGluPho conf,others
CC1CCN(S(=O)(=O)c2ccc3c(c2)N(CC(=O)NCCN2C(C)CCCC2C)C(=O)CS3)CC1 (configuration not stated),-7,-1,-4,-2,·,
O=C(c1ccc2nc(-c3ccco3)c(-c3ccco3)nc2c1)N1CCN(c2ncccn2)CC1,15,-1,69*,21,2,
O=C1C=C(c2cnc3ccccc3c2)C[C@@H](c2ccc3c(c2)OCO3)C1,-9,9,-3,10,·,
Cc1nc(NS(=O)(=O)c2ccccc2)sc1C(=O)NNS(=O)(=O)c1ccccc1,1,-6,-11,-3,·,
COc1ccc(-c2cc3nc(C)cc(C)n3n2)cc1,1,-2,61*,-1,20,
CSC1=NS(=O)(=O)c2c(C)nn(C)c2S1,-21,-2,63*,-8,2,
